{
  "source": "ChEMBL document CHEMBL3046122",
  "about": "“Preparation and biological activity of four epiprogoitrin myrosinase-derived products” (2001)",
  "key": {"Lactuca sativa [1]": {"test_system": "Lactuca sativa", "experiment": "Antigerminative activity against Lactuca sativa (lettuce) seeds up to 16 mM after 7 days relative to control", "format": "functional, organism-based", "procedure,_shortened": "(§1)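 Lettuce seeds (L. sativa cv. Romana) incubated on filter paper at 20 °C for 7 days with each product at 0.4-32.0 mM. Read-out was the mean percentage of normal seedlings, expressed as percent of the untreated control.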"}, "Lactuca sativa [2]": {"test_system": "Lactuca sativa", "experiment": "Toxicity against Lactuca sativa (lettuce) assessed as decrease in root hair at 24 to 32 mM after 7 days", "format": "functional, organism-based"}, "Lactuca sativa [3]": {"test_system": "Lactuca sativa", "experiment": "Toxicity against Lactuca sativa (lettuce) assessed as Inhibition of root growth at 8 to 32 mM after 7 days relative to control", "format": "functional, organism-based", "procedure,_shortened": "(§2)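 Lettuce (L. sativa cv. Romana) seeds germinated on filter paper at 20 °C for 7 days with doses of 0.4-32.0 mM. Root length of normal seedlings was measured at the end and expressed as percent of control. Three replicates were run, with standard error given.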"}, "Lactuca sativa [4]": {"test_system": "Lactuca sativa", "experiment": "Toxicity against Lactuca sativa (lettuce) assessed as Inhibition of root growth at 4 mM after 7 days relative to control", "format": "functional", "set-up": "scale not given: the % may be the effect or the level left", "procedure,_shortened": "as §2"}, "Lactuca sativa [5]": {"test_system": "Lactuca sativa", "experiment": "Toxicity against Lactuca sativa (lettuce) assessed as root tissue rotting at 32 mM after 7 days", "format": "functional, organism-based"}, "Lactuca sativa [6]": {"test_system": "Lactuca sativa", "experiment": "Toxicity against Lactuca sativa (lettuce) assessed as branched root formation at low concentration after 7 days", "format": "functional, organism-based"}, "Lactuca sativa [7]": {"test_system": "Lactuca sativa", "experiment": "Antigerminative activity against Lactuca sativa (lettuce) seeds at 24 to 32 mM after 7 days relative to control", "format": "functional, organism-based", "procedure,_shortened": "as §1"}, "Lactuca sativa [8]": {"test_system": "Lactuca sativa", "experiment": "Toxicity against Lactuca sativa (lettuce) assessed as decrease in cotyledons at low concentration after 7 days", "format": "functional, organism-based", "procedure,_shortened": "(§3)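 Lettuce (L. sativa cv. Romana) seeds were kept on filter paper at 20 °C for 7 days with each product at 0.4-32.0 mM. Seedlings were scored at the end for abnormalities: root apex necrosis, absent cotyledons, and imbibed seeds with broken coats from starting radicle protrusion.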"}, "Lactuca sativa [9]": {"test_system": "Lactuca sativa", "experiment": "Toxicity against Lactuca sativa (lettuce) assessed as seed radicle protrusion at low concentration after 7 days", "format": "functional, organism-based", "procedure,_shortened": "as §3"}, "Lactuca sativa [10]": {"test_system": "Lactuca sativa", "experiment": "Antigerminative activity against Lactuca sativa (lettuce) seeds up to 2.4 to 3.2 mM after 7 days relative to control", "format": "functional, organism-based", "procedure,_shortened": "(§4)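 Lettuce (L. sativa cv. Romana) seeds germinated on filter paper at 20 °C for 7 days with each product at 0.4-32.0 mM. Read-out is the mean percentage of normal seedlings, expressed as percent of the untreated control.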"}, "Lactuca sativa [11]": {"test_system": "Lactuca sativa", "experiment": "Toxicity against Lactuca sativa (lettuce) assessed as imbibed seed with broken seed coat at low concentration after 7 days", "format": "functional, organism-based", "procedure,_shortened": "as §3"}, "Lactuca sativa [12]": {"test_system": "Lactuca sativa", "experiment": "Toxicity against Lactuca sativa (lettuce) assessed as Inhibition of root growth after 7 days relative to control", "format": "functional, organism-based", "procedure,_shortened": "(§5)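 Lettuce (L. sativa cv. Romana) seeds were kept on filter paper at 20 °C for 7 days with each product at 0.4-32.0 mM. Root length of normal seedlings was measured at the end and given as percent of the untreated control. Three replicates were run.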"}, "Lactuca sativa [13]": {"test_system": "Lactuca sativa", "experiment": "Toxicity against Lactuca sativa (lettuce) assessed as root apex necrosis at low concentration after 7 days", "format": "functional, organism-based", "procedure,_shortened": "as §3"}, "Lactuca sativa [14]": {"test_system": "Lactuca sativa", "experiment": "Antigerminative activity against Lactuca sativa (lettuce) seeds at 0.8 to 20 mM after 7 days relative to control", "format": "functional, organism-based", "procedure,_shortened": "as §4"}, "Lactuca sativa [15]": {"test_system": "Lactuca sativa", "experiment": "Toxicity against Lactuca sativa (lettuce) assessed as Inhibition of root growth up to 16 mM after 7 days relative to control", "format": "functional, organism-based", "procedure,_shortened": "as §5"}, "Lactuca sativa [16]": {"test_system": "Lactuca sativa", "experiment": "Antigerminative activity against Lactuca sativa (lettuce) seeds up to 0.8 mM after 7 days relative to control", "format": "functional, organism-based", "procedure,_shortened": "as §4"}, "Lactuca sativa [17]": {"test_system": "Lactuca sativa", "experiment": "Toxicity against Lactuca sativa (lettuce) assessed as Inhibition of root growth at 0.4 to 2 mM after 7 days relative to control", "format": "functional, organism-based", "procedure,_shortened": "as §5"}, "Lactuca sativa [18]": {"test_system": "Lactuca sativa", "experiment": "Antigerminative activity against Lactuca sativa (lettuce) seeds at 1.2 mM after 7 days relative to control", "format": "functional", "procedure,_shortened": "as §4"}, "Lactuca sativa [19]": {"test_system": "Lactuca sativa", "experiment": "Antigerminative activity against Lactuca sativa (lettuce) seeds at 2 mM after 7 days relative to control", "format": "functional, organism-based", "procedure,_shortened": "as §4"}},
  "note": "Calls of active or inactive are those of the source. The rule behind the calls is not given here.",
  "data": [
    {"smiles": "C=C[C@@H]1CNC(=S)O1", "values": [
      {"measurement": "Activity", "setting": "Lactuca sativa [1]", "value": "inactive"},
      {"measurement": "Activity", "setting": "Lactuca sativa [2]", "value": "Active"},
      {"measurement": "Activity", "setting": "Lactuca sativa [3]", "value": "Active"},
      {"measurement": "Activity", "setting": "Lactuca sativa [4]", "value": ">40", "unit": "%"},
      {"measurement": "Activity", "setting": "Lactuca sativa [5]", "value": "Active"},
      {"measurement": "Activity", "setting": "Lactuca sativa [6]", "value": "Active"},
      {"measurement": "Activity", "setting": "Lactuca sativa [7]", "value": "Active"}
    ]},
    {"smiles": "N#CC[C@H](O)[C@H]1CS1", "values": [
      {"measurement": "Activity", "setting": "Lactuca sativa [8]", "value": "Active"},
      {"measurement": "Activity", "setting": "Lactuca sativa [9]", "value": "Active"},
      {"measurement": "Activity", "setting": "Lactuca sativa [10]", "value": "Active"},
      {"measurement": "Activity", "setting": "Lactuca sativa [11]", "value": "Active"},
      {"measurement": "Activity", "setting": "Lactuca sativa [12]", "value": "Dose-dependent effect"},
      {"measurement": "Activity", "setting": "Lactuca sativa [13]", "value": "Active"}
    ]},
    {"smiles": "C=C[C@@H](O)CC#N", "values": [
      {"measurement": "Activity", "setting": "Lactuca sativa [14]", "value": "Active"},
      {"measurement": "Activity", "setting": "Lactuca sativa [8]", "value": "Active"},
      {"measurement": "Activity", "setting": "Lactuca sativa [9]", "value": "Active"},
      {"measurement": "Activity", "setting": "Lactuca sativa [11]", "value": "Active"},
      {"measurement": "Activity", "setting": "Lactuca sativa [15]", "value": "inactive"},
      {"measurement": "Activity", "setting": "Lactuca sativa [13]", "value": "Active"}
    ]},
    {"smiles": "N#CC[C@H](O)[C@@H]1CS1", "values": [
      {"measurement": "Activity", "setting": "Lactuca sativa [8]", "value": "Active"},
      {"measurement": "Activity", "setting": "Lactuca sativa [9]", "value": "Active"},
      {"measurement": "Activity", "setting": "Lactuca sativa [16]", "value": "Active"},
      {"measurement": "Activity", "setting": "Lactuca sativa [17]", "value": "Active"},
      {"measurement": "Activity", "setting": "Lactuca sativa [11]", "value": "Active"},
      {"measurement": "Activity", "setting": "Lactuca sativa [18]", "value": 40, "unit": "%"},
      {"measurement": "Activity", "setting": "Lactuca sativa [19]", "value": "Active"},
      {"measurement": "Activity", "setting": "Lactuca sativa [13]", "value": "Active"}
    ]}
  ]
}
